# Reference: ChEMBL document CHEMBL5058577, “EUbOPEN Chemogenomics Library 2 (Multiplex)” (2022)
# System: Fibroblast
# Assay: Multiplex assay against human fibroblast
# Type: toxicity, cell-based
# Method in brief: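 Cells stained live at seeding with Hoechst33342, BioTracker Green Microtubule Cytoskeleton Dye, MitoTracker Red and Annexin V Alexa Fluor 680 were imaged on a CQ1 microscope at 37°C and 5% CO2 after compound addition. Their classification by CellPathfinder machine-learning gating ran from Hoechst high-intensity objects versus normal cells, to healthy, pyknosed or fragmented nuclei among normal cells, to mitotic or apoptotic among pyknosed cells. Tubulin, mitochondrial-mass and membrane-permeability phenotypes are per cents of healthy-nucleus cells.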
# [1] = 12 h, 1 µM, compound concentration 1 uM, replicate 1
# [2] = 12 h, 1 µM, compound concentration 1 uM, replicate 2
# [3] = 12 h, 10 µM, compound concentration 10 uM, replicate 1
# [4] = 12 h, 10 µM, compound concentration 10 uM, replicate 2
# [5] = 24 h, 1 µM, compound concentration 1 uM, replicate 1
# [6] = 24 h, 1 µM, compound concentration 1 uM, replicate 2
# [7] = 24 h, 10 µM, compound concentration 10 uM, replicate 1
# [8] = 24 h, 10 µM, compound concentration 10 uM, replicate 2
# [9] = 48 h, 1 µM, compound concentration 1 uM, replicate 1
# [10] = 48 h, 1 µM, compound concentration 1 uM, replicate 2
# [11] = 48 h, 10 µM, compound concentration 10 uM, replicate 1
# [12] = 48 h, 10 µM, compound concentration 10 uM, replicate 2
smiles,measurement,setting,value
N#Cc1c(Oc2cccc(OS(=O)(=O)CCCC(F)(F)F)c2)cccc1C(F)(F)F,Population Apoptotic (%),[1],51%
same,Population Fragmented Nuclei (%),[1],13%
same,Population Healthy Nuclei (%),[1],63%
same,Population Hoechst High Intensity Objects (%),[1],2%
same,Population Membrane Permeable-Phenotype (%),[1],1%
same,Population Mitochondria Different-Phenotype (%),[1],7%
same,Population Mitotic Cells (%),[1],48%
same,Population Normal (%),[1],97%
same,Population Pyknosed Nuclei (%),[1],23%
same,Population Tubulin-Different-Phenotype (%),[1],38%
same,Total Cell Count,[1],146
same,Population Apoptotic (%),[2],38%
same,Population Fragmented Nuclei (%),[2],27%
same,Population Healthy Nuclei (%),[2],48%
same,Population Hoechst High Intensity Objects (%),[2],7%
same,Population Membrane Permeable-Phenotype (%),[2],9%
same,Population Mitotic Cells (%),[2],61%
same,Population Normal (%),[2],92%
same,Population Pyknosed Nuclei (%),[2],24%
same,Population Tubulin-Different-Phenotype (%),[2],59%
same,Total Cell Count,[2],148
same,Population Apoptotic (%),[3],31%
same,Population Fragmented Nuclei (%),[3],14%
same,Population Healthy Nuclei (%),[3],59%
same,Population Hoechst High Intensity Objects (%),[3],6%
same,Population Membrane Permeable-Phenotype (%),[3],1%
same,Population Mitochondria Different-Phenotype (%),[3],7%
same,Population Mitotic Cells (%),[3],68%
same,Population Normal (%),[3],93%
same,Population Pyknosed Nuclei (%),[3],26%
same,Population Tubulin-Different-Phenotype (%),[3],36%
same,Total Cell Count,[3],180
same,Population Apoptotic (%),[4],66%
same,Population Fragmented Nuclei (%),[4],42%
same,Population Healthy Nuclei (%),[4],22%
same,Population Hoechst High Intensity Objects (%),[4],7%
same,Population Membrane Permeable-Phenotype (%),[4],13%
same,Population Mitochondria Different-Phenotype (%),[4],3%
same,Population Mitotic Cells (%),[4],33%
same,Population Normal (%),[4],92%
same,Population Pyknosed Nuclei (%),[4],35%
same,Population Tubulin-Different-Phenotype (%),[4],75%
same,Total Cell Count,[4],138
same,Population Apoptotic (%),[5],50%
same,Population Fragmented Nuclei (%),[5],20%
same,Population Healthy Nuclei (%),[5],62%
same,Population Hoechst High Intensity Objects (%),[5],6%
same,Population Membrane Permeable-Phenotype (%),[5],1%
same,Population Mitochondria Different-Phenotype (%),[5],4%
same,Population Mitotic Cells (%),[5],50%
same,Population Normal (%),[5],93%
same,Population Pyknosed Nuclei (%),[5],17%
same,Population Tubulin-Different-Phenotype (%),[5],45%
same,Total Cell Count,[5],148
same,Population Apoptotic (%),[6],54%
same,Population Fragmented Nuclei (%),[6],33%
same,Population Healthy Nuclei (%),[6],50%
same,Population Hoechst High Intensity Objects (%),[6],3%
same,Population Membrane Permeable-Phenotype (%),[6],5%
same,Population Mitochondria Different-Phenotype (%),[6],5%
same,Population Mitotic Cells (%),[6],45%
same,Population Normal (%),[6],96%
same,Population Pyknosed Nuclei (%),[6],16%
same,Population Tubulin-Different-Phenotype (%),[6],57%
same,Total Cell Count,[6],147
same,Population Apoptotic (%),[7],44%
same,Population Fragmented Nuclei (%),[7],13%
same,Population Healthy Nuclei (%),[7],59%
same,Population Hoechst High Intensity Objects (%),[7],5%
same,Population Membrane Permeable-Phenotype (%),[7],4%
same,Population Mitochondria Different-Phenotype (%),[7],12%
same,Population Mitotic Cells (%),[7],55%
same,Population Normal (%),[7],94%
same,Population Pyknosed Nuclei (%),[7],27%
same,Population Tubulin-Different-Phenotype (%),[7],43%
same,Total Cell Count,[7],174
same,Population Apoptotic (%),[8],61%
same,Population Fragmented Nuclei (%),[8],40%
same,Population Healthy Nuclei (%),[8],23%
same,Population Hoechst High Intensity Objects (%),[8],8%
same,Population Membrane Permeable-Phenotype (%),[8],18%
same,Population Mitochondria Different-Phenotype (%),[8],22%
same,Population Mitotic Cells (%),[8],38%
same,Population Normal (%),[8],91%
same,Population Pyknosed Nuclei (%),[8],36%
same,Population Tubulin-Different-Phenotype (%),[8],77%
same,Total Cell Count,[8],127
same,Population Apoptotic (%),[9],60%
same,Population Fragmented Nuclei (%),[9],18%
same,Population Healthy Nuclei (%),[9],66%
same,Population Hoechst High Intensity Objects (%),[9],7%
same,Population Membrane Permeable-Phenotype (%),[9],1%
same,Population Mitochondria Different-Phenotype (%),[9],5%
same,Population Mitotic Cells (%),[9],40%
same,Population Normal (%),[9],92%
same,Population Pyknosed Nuclei (%),[9],14%
same,Population Tubulin-Different-Phenotype (%),[9],42%
same,Total Cell Count,[9],145
same,Population Apoptotic (%),[10],38%
same,Population Fragmented Nuclei (%),[10],26%
same,Population Healthy Nuclei (%),[10],59%
same,Population Hoechst High Intensity Objects (%),[10],5%
same,Population Membrane Permeable-Phenotype (%),[10],13%
same,Population Mitochondria Different-Phenotype (%),[10],2%
same,Population Mitotic Cells (%),[10],61%
same,Population Normal (%),[10],94%
same,Population Tubulin-Different-Phenotype (%),[10],56%
same,Total Cell Count,[10],133
same,Population Apoptotic (%),[11],52%
same,Population Fragmented Nuclei (%),[11],20%
same,Population Healthy Nuclei (%),[11],54%
same,Population Hoechst High Intensity Objects (%),[11],9%
same,Population Membrane Permeable-Phenotype (%),[11],2%
same,Population Mitochondria Different-Phenotype (%),[11],12%
same,Population Mitotic Cells (%),[11],47%
same,Population Normal (%),[11],90%
same,Population Pyknosed Nuclei (%),[11],24%
same,Population Tubulin-Different-Phenotype (%),[11],47%
same,Total Cell Count,[11],172
same,Population Apoptotic (%),[12],59%
same,Population Fragmented Nuclei (%),[12],43%
same,Population Healthy Nuclei (%),[12],31%
same,Population Hoechst High Intensity Objects (%),[12],2%
same,Population Membrane Permeable-Phenotype (%),[12],23%
same,Population Mitochondria Different-Phenotype (%),[12],15%
same,Population Mitotic Cells (%),[12],40%
same,Population Normal (%),[12],97%
same,Population Pyknosed Nuclei (%),[12],25%
same,Population Tubulin-Different-Phenotype (%),[12],89%
same,Total Cell Count,[12],150
